According to ChEMBL document CHEMBL2331504, “New pyrazole derivatives containing 1,2,4-triazoles and benzoxazoles as potent antimicrobial and analgesic agents” (2013):
Converted amounts (≈) assume the structure as drawn.

Assays:
Format in all cases: functional
Bacillus subtilis = experiment: Antimicrobial activity against Bacillus subtilis after 16 hrs by serial dilution method
Procedure, shortened: (§1)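 Tube broth serial dilution in trypticase soya broth, from 1 mg/mL DMF stocks. Cultures were grown 6 h at 37 °C, adjusted to a McFarland standard, then diluted to a 10^5 cfu/mL inoculum. Tubes were incubated 16 h at 37 °C, alongside inoculum and broth controls and ceftriaxone or fluconazole reference. MIC was read as the tubes showing no visible growth.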

Staphylococcus aureus = experiment: Antimicrobial activity against Staphylococcus aureus after 16 hrs by serial dilution method; procedure, shortened: as §1
Rattus norvegicus [1] = experiment: Analgesic activity against Wistar albino rat at 200 mg/kg, ip measured immediately after compound administration by tail flick method (reference value: 1.9 +/- 0.12 %); conditions: route intraperitoneal, read-out: INH
Rattus norvegicus [2] = experiment: Analgesic activity against Wistar albino rat at 200 mg/kg, ip measured immediately after 120 mins post compound treatment by tail flick method (reference value: 2.22 +/- 0.07 %); conditions: 2 h, route intraperitoneal, read-out: INH
Escherichia coli = experiment: Antimicrobial activity against Escherichia coli after 16 hrs by serial dilution method; procedure, shortened: as §1
Pseudomonas aeruginosa = experiment: Antimicrobial activity against Pseudomonas aeruginosa after 16 hrs by serial dilution method; procedure, shortened: as §1
Rattus norvegicus [3] = experiment: Analgesic activity against Wistar albino rat at 200 mg/kg, ip measured immediately after 30 mins post compound treatment by tail flick method (reference value: 4.20 +/- 0.12 %); conditions: 0.5 h, route intraperitoneal
Candida albicans = experiment: Antimicrobial activity against Candida albicans after 16 hrs by serial dilution method; procedure, shortened: as §1
Rattus norvegicus [4] = experiment: Analgesic activity against Wistar albino rat at 200 mg/kg, ip measured immediately after 60 mins post compound treatment by tail flick method (reference value: 4.18 +/- 0.13 %); conditions: 1 h, route intraperitoneal, read-out: INH
Rattus norvegicus [5] = experiment: Analgesic activity against Wistar albino rat at 2 mg/kg, ip measured immediately after 120 mins post compound treatment by tail flick method (reference value: 2.22 +/- 0.07 %); conditions: 2 h, route intraperitoneal
Rattus norvegicus [6] = experiment: Analgesic activity against Wistar albino rat at 2 mg/kg, ip measured immediately after 30 mins post compound treatment by tail flick method (reference value: 4.20 +/- 0.12 %); conditions: 0.5 h, route intraperitoneal
Rattus norvegicus [7] = experiment: Analgesic activity against Wistar albino rat at 2 mg/kg, ip measured immediately after 60 mins post compound treatment by tail flick method (reference value: 4.18 +/- 0.13 %); conditions: 1 h, route intraperitoneal
Rattus norvegicus [8] = experiment: Analgesic activity against Wistar albino rat at 2 mg/kg, ip measured immediately after compound administration by tail flick method (reference value: 1.9 +/- 0.12 %); conditions: route intraperitoneal

Structure (SMILES)	MIC (Bacillus subtilis)	MIC (Staphylococcus aureus)	tail-flick reaction time at 200 mg/kg (Rattus norvegicus [1])	tail flick reaction time at 200 mg/kg (Rattus norvegicus [2])	MIC (Escherichia coli)	MIC (Pseudomonas aeruginosa)	inhibition in vivo at 200 mg/kg (Rattus norvegicus [3])	MIC (Candida albicans)	tail-flick reaction time at 200 mg/kg (Rattus norvegicus [4])	inhibition in vivo at 2 mg/kg (Rattus norvegicus [5])	inhibition in vivo at 2 mg/kg (Rattus norvegicus [6])	inhibition in vivo at 2 mg/kg (Rattus norvegicus [7])	inhibition in vivo at 2 mg/kg (Rattus norvegicus [8])
Cc1ccc(-c2nnc(S)n2/N=C/c2c[nH]nc2-c2ccc(Cl)cc2Cl)cn1	1.61 µg/mL (≈ 3.75 µM)	3.12 µg/mL (≈ 7.26 µM)	2.93%	2.98%	3.12 µg/mL (≈ 7.26 µM)	1.61 µg/mL (≈ 3.75 µM)	3.5%	6.25 µg/mL (≈ 14.5 µM)	4.15%	–	–	–	–
O=C(CSc1nc2ccccc2o1)N/N=C/c1c[nH]nc1-c1ccc(Cl)cc1Cl	6.25 µg/mL (≈ 14 µM)	12.5 µg/mL (≈ 28 µM)	2.27%	3.62%	3.12 µg/mL (≈ 7 µM)	6.25 µg/mL (≈ 14 µM)	3.38%	12.5 µg/mL (≈ 28 µM)	3.45%	–	–	–	–
CSc1ccc(-c2n[nH]cc2/C=N/NC(=O)CSc2nc3ccccc3o2)cc1	12.5 µg/mL (≈ 29.5 µM)	6.25 µg/mL (≈ 14.8 µM)	3.05%	3.83%	6.25 µg/mL (≈ 14.8 µM)	6.25 µg/mL (≈ 14.8 µM)	3.15%	12.5 µg/mL (≈ 29.5 µM)	3.53%	–	–	–	–
O=C(CSc1nc2ccccc2o1)N/N=C/c1c[nH]nc1-c1cc(Cl)sc1Cl	3.12 µg/mL (≈ 6.91 µM)	6.25 µg/mL (≈ 13.8 µM)	2.55%	3.06%	3.12 µg/mL (≈ 6.91 µM)	6.25 µg/mL (≈ 13.8 µM)	2.82%	25 µg/mL (≈ 55.3 µM)	2.93%	–	–	–	–
O=C(CSc1nc2ccccc2o1)N/N=C/c1c[nH]nc1-c1ccc(-c2ccccc2)cc1	12.5 µg/mL (≈ 27.6 µM)	12.5 µg/mL (≈ 27.6 µM)	3.13%	3.63%	25 µg/mL (≈ 55.1 µM)	12.5 µg/mL (≈ 27.6 µM)	3.27%	25 µg/mL (≈ 55.1 µM)	3.43%	–	–	–	–
Clc1ccc(-c2n[nH]cc2/C=N/Nc2nc3cc(Cl)cc(Cl)c3o2)c(Cl)c1	6.25 µg/mL (≈ 14.2 µM)	12.5 µg/mL (≈ 28.3 µM)	2.75%	3.2%	12.5 µg/mL (≈ 28.3 µM)	3.12 µg/mL (≈ 7.08 µM)	2.92%	12.5 µg/mL (≈ 28.3 µM)	3.05%	–	–	–	–
CSc1ccc(-c2n[nH]cc2/C=N/Nc2nc3cc(Cl)cc(Cl)c3o2)cc1	12.5 µg/mL (≈ 29.9 µM)	6.25 µg/mL (≈ 14.9 µM)	3.25%	3.63%	12.5 µg/mL (≈ 29.9 µM)	12.5 µg/mL (≈ 29.9 µM)	3.42%	25 µg/mL (≈ 59.8 µM)	3.57%	–	–	–	–
Clc1cc(Cl)c2oc(N/N=C/c3c[nH]nc3-c3cc(Cl)sc3Cl)nc2c1	6.25 µg/mL (≈ 14 µM)	3.12 µg/mL (≈ 6.99 µM)	2.98%	3.1%	3.12 µg/mL (≈ 6.99 µM)	3.12 µg/mL (≈ 6.99 µM)	3.03%	12.5 µg/mL (≈ 28 µM)	3.07%	–	–	–	–
Clc1cc(Cl)c2oc(N/N=C/c3c[nH]nc3-c3ccc(-c4ccccc4)cc3)nc2c1	25 µg/mL (≈ 55.8 µM)	12.5 µg/mL (≈ 27.9 µM)	2.43%	2.95%	12.5 µg/mL (≈ 27.9 µM)	12.5 µg/mL (≈ 27.9 µM)	2.65%	25 µg/mL (≈ 55.8 µM)	2.77%	–	–	–	–
CSc1ccc(-c2n[nH]cc2/C=N/n2c(S)nnc2-c2ccncc2)cc1	3.12 µg/mL (≈ 7.94 µM)	3.12 µg/mL (≈ 7.94 µM)	2.62%	2.9%	3.12 µg/mL (≈ 7.94 µM)	6.25 µg/mL (≈ 15.9 µM)	2.77%	12.5 µg/mL (≈ 31.8 µM)	2.83%	–	–	–	–
Sc1nnc(COc2cccc3ccccc23)n1/N=C/c1c[nH]nc1-c1ccc(Cl)cc1Cl	3.12 µg/mL (≈ 6.31 µM)	6.25 µg/mL (≈ 12.6 µM)	2.85%	3.08%	3.12 µg/mL (≈ 6.31 µM)	1.61 µg/mL (≈ 3.26 µM)	2.93%	12.5 µg/mL (≈ 25.2 µM)	2.25%	–	–	–	–
Sc1nnc(COc2cccc3ccccc23)n1/N=C/c1c[nH]nc1-c1cc(Cl)sc1Cl	1.61 µg/mL (≈ 3.22 µM)	1.61 µg/mL (≈ 3.22 µM)	2.67%	2.2%	3.12 µg/mL (≈ 6.23 µM)	1.61 µg/mL (≈ 3.22 µM)	2.52%	6.25 µg/mL (≈ 12.5 µM)	2.28%	–	–	–	–
CC(C)=CCN1CC[C@]2(C)c3cc(O)ccc3C[C@H]1[C@H]2C [(+)-PENTAZOCINE]	–	–	–	–	–	–	–	–	–	2.22%	2.17%	2.18%	1.9%
CO/N=C(\C(=O)N[C@@H]1C(=O)N2C(C(=O)O)=C(CSc3nc(=O)c(O)nn3C)CS[C@H]12)c1csc(N)n1 [CEFTRIAXONE]	1.61 µg/mL (≈ 2.91 µM)	3.12 µg/mL (≈ 5.63 µM)	–	–	1.61 µg/mL (≈ 2.91 µM)	1.61 µg/mL (≈ 2.91 µM)	–	–	–	–	–	–	–
OC(Cn1cncn1)(Cn1cncn1)c1ccc(F)cc1F [FLUCONAZOLE]	–	–	–	–	–	–	–	6.25 µg/mL (≈ 20.4 µM)	–	–	–	–	–
